The nature of the data set: Toxicity liver stage against HepG2, at 10uM. The class given is cell-based. Further details: test concentration 10 uM, cell line HepG2-A16-CD81EGFP. The following applies: human, HepG2-A16-CD81EGFP cells; read-out: INHIBITION
Put shortly:
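Uninfected HepG2-A16-CD81EGFP cells, 3 × 10^3 per well, 1536-well, plated on prespotted compound at 10 μM final, parasite-free screening media added to match infected plates; puromycin 10 μM positive, DMSO 0.5% negative; run in parallel with 48 h PbLuc assay at 37 °C, 5% CO2; viability by CellTiter-Glo luminescence, normalized to controls.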

The structures appear in SMILES notation.

`Cc1cc(-c2nn3c(C)nnc3s2)n[nH]1`: the cytotoxicity at 10 µM amounted to 6.52%.
Next, `CCc1nnc2n1CCN(C(=O)c1cc3ccccc3[nH]1)C2`: 4.38%; `COC(=O)CCn1ccc(=O)c2ccc(OC)cc21`: 17.1%.
`COC(=O)c1cccc(C(=O)N2CCN(c3ccccc3F)CC2)n1`: the cytotoxicity at 10 µM was -10.9%.
Next, `CCC(=O)Nc1cccc(OCC(=O)N[C@@H]2C[C@@H]3CC[C@H]2C3)c1`: -1.03%.
On to `CN(C)C(=O)c1nnc2ccc(N3CCOCC3)cc2n1`, for which the cytotoxicity at 10 µM is 6.47%.
Next, `COCCN1CCO[C@@H]2CN(C(=O)Cc3ccc(F)cc3)CC[C@@H]2C1`: 7.07%.
Next, `CCOc1ccc(NC(C)=O)cc1S(=O)(=O)Nc1cc(C)on1`: -4.13%.
Next, `CN1CCN(CC2CC2)C(=O)c2cnc(N3CCCC3)nc21`: 5.08%; `O=C1CCc2cc(C(=O)NCc3ccc(Cl)s3)ccc2N1`: 3.65%; `Cc1cccc(CN2CCC3(CCCN(C(=O)c4ccoc4)C3)C2=O)n1` (stereo not drawn): 3.19%.
As for `O=C(Cc1ccc2c(c1)OCCO2)N1CCCC(n2ccnc2)C1` (stereo not drawn), the cytotoxicity at 10 µM is 3.8%.
Next, `O=S(=O)(Nc1ccon1)c1cc(Cl)cc2c1OCC2`: 5.81%; `CC(C)n1cnc2c(N3CCCC3)nc(C3CCNCC3)cc21`: -3.03%; `COc1ccc(CN2CCc3nc(C4CCCCN4C)ncc3C2)cc1` (stereo not drawn): -1.08%.
For `CC(=O)NC1CCCN(C(=O)NCc2cc[nH]n2)C1` (stereo not drawn), the cytotoxicity at 10 µM was -11.5%.
Next, `Cc1cc(C(=O)N(C)Cc2cccs2)nc(N2CCOCC2)n1`: 4.45%; `CS(=O)(=O)CCCNC1CCCN(Cc2noc(C3CC3)n2)C1` (stereo not drawn): 1.15%; `CC(C)c1nc(CN2CCC(c3ccnn3CCO)CC2)no1`: -5.71%.
Next, `COc1cccc(CC(=O)N2CC[C@H]3[C@@H]2CCC(=O)N3C)c1`: -4.57%; `COCC1CN(Cc2ccc(OC)cc2)Cc2nn(C)cc21` (stereo not drawn): 0.976%.
Next, `CC(C)c1noc(CCNC(=O)N2CCN(c3cccs3)CC2)n1`: -5.37%; `CCCc1nnsc1C(=O)N1CCN(CC(O)c2ccco2)CC1` (stereo not drawn): -7.86%; `CCn1ncc2c1C(COCC1CC1)CN(S(=O)(=O)N(C)C)C2` (stereo not drawn): -10.4%.
`COc1ccc(S(=O)(=O)N2CCn3nc(C)nc3C2)cc1C`: the cytotoxicity at 10 µM was determined as 9.68%.
Next, `COCCC(=O)N1CC[C@@H](N2CCN(C)CC2)[C@@H]1Cc1ccccc1`: 7.7%; `CC(=O)N(Cc1ncc(C)o1)C1CCN(Cc2cccnc2)C1` (stereo not drawn): 15.3%.
Next, `CC(C1CCN(Cc2cccc(OC(F)F)c2)CC1)N1CCOCC1` (stereo not drawn): -9.2%; `CN1CCC(Oc2ccc(-n3ccnc3-c3nccn3C)cc2)CC1`: -7.41%.
Next, `Cc1cccc(-n2cnnc2CCCN2CCOCC2)c1`: -2.42%; `CC(C)(CO)Nc1c(NCc2ccccc2)c(=O)c1=O`: -2.96%; `CC1CCN(C(=O)C2CCCN(C(=O)Nc3ccccn3)C2)CC1` (stereo not drawn): -2.98%.
For `Cc1c(Br)cccc1C(=O)NC(C)CN1CCCC1=O` (stereo not drawn), the cytotoxicity at 10 µM is -1.58%.
Next, `Cc1cnccc1CNCc1ccc(OC23CCCN(CC2)C3)cc1` (stereo not drawn): -12.3%; `CN(C)C(=O)CS(=O)(=O)Cc1cc(Cl)c2c(c1)OCO2`: -6.24%; `Cc1cc2n(n1)CC(CNCc1ccnc(-n3ccnc3C)c1)CN2` (stereo not drawn): -4.95%.
Take `CCCc1nnc(N2CCC(N3CCN(CCO)CC3)CC2)o1`: the cytotoxicity at 10 µM is -4.95%.
Next, `CCc1nnc2n1CCN(Cc1csc(-c3cnn(C)c3)n1)C2`: 18.4%; `O=C(CC1CCC1)N1CCCC(CO)(CC2CC2)C1` (stereo not drawn): 7.18%.
Next, `Cn1ccnc1-c1noc(NCc2ccc3c(c2)OCCO3)n1`: -0.408%.
Next, `CC(=O)NCCNC(=O)CN1CCOC(Cn2cccn2)C1` (stereo not drawn): -7.6%.
`Cc1cc(C)n(CCCN(C)c2cc(N(C)C)ncn2)n1`: the cytotoxicity at 10 µM was determined as 3.85%.
Take `N#CC1(NC(=O)CN2CCC(c3ccnn3CCO)CC2)CCCC1`: the cytotoxicity at 10 µM turned out to be 2.85%.
Next, `Cc1nc(-c2ccccc2)cc(C2CCNCC2)n1`: 3.78%.
Next, `CCOC(=O)N1CCC(NC(=O)Nc2cccnc2OCC)CC1`: -31.9%.
Next, `CN(CC(=O)Nc1nncs1)CC1CCCN1c1cccnn1` (stereo not drawn): -13.7%; `Cc1ccc(CCNC(=O)Nc2cc(C(F)(F)F)c[nH]c2=O)o1`: -11.9%.
For the molecule `Cc1ccc(CN(CCN(C)C)C(=O)Nc2cc(C(N)=O)ccc2C)s1`, the cytotoxicity at 10 µM is 13.1%.
Next, `Cc1cc(CN2CCN(c3ccc4nncn4n3)C(C)C2)no1` (stereo not drawn): -4.66%.
For the molecule `CC(C)C(=O)NC1CCCN(C(=O)c2ccccc2O)C1` (stereo not drawn), the cytotoxicity at 10 µM was -2.55%.
Take `Cc1ccc(-c2nc(C3CCN(C(=O)c4ccnn4C)CC3)no2)cn1`: the cytotoxicity at 10 µM was -5.17%.
Next, `Cc1nnc(NC(=O)CN2CCc3nn(C)c(=O)cc3C2)s1`: -6.18%.
Next, `Cc1cc(CNCC2(O)CCOCC2)ccc1F`: 6.71%.
Next, `CCN(C(=O)CN1CCCC1c1ccc(F)cc1)c1ccccc1C` (stereo not drawn): 5.42%.
As to `c1nc(CNC2CCOCC2)c2n1CCCN(CC1CC1)C2`, the cytotoxicity at 10 µM was -69.1%.
Next, `CC(C)N1CCc2ncn(C(C)C)c2C1C(=O)NCCN1CCCC1` (stereo not drawn): 3.11%.
Next, `O=S(=O)(c1cccnc1)N1CCN(CCn2ccnc2)CC1`: -31.2%; `Cc1ccc(CNC(c2ccc(F)cc2)c2nccn2C)o1` (stereo not drawn): 0.841%.
Take `Cn1nnnc1SCC1COc2ccccc2O1` (stereo not drawn): the cytotoxicity at 10 µM is -1.94%.
`CCc1nc(C2CCCN2C(=O)c2cnc[nH]2)no1` (stereo not drawn): the cytotoxicity at 10 µM was -13.6%.
In the case of `Cc1nc2cc(C(=O)N3CCCC(n4ccnc4)C3)ccc2n1C` (stereo not drawn), the cytotoxicity at 10 µM was -8.44%.
Next, `CCNc1nc(-c2cccnc2)c(-c2ccnc(NS(C)(=O)=O)n2)s1`: -12.3%; `CS(=O)(=O)NC[C@H]1OC[C@H]2CN(Cc3ccsc3)CC[C@H]21`: 5.29%.
For the molecule `Cc1cnc(C(=O)N2C[C@H]3CN(Cc4cccc(F)c4)C(=O)[C@H]3C2)cn1`, the cytotoxicity at 10 µM is -85.7%.
Next, `Cc1ccc(NC2CCCN(C3Cc4ccccc4C3)C2)nn1` (stereo not drawn): -2.38%; `COCC(=O)N1CCOC2(CCCN(c3cnccn3)C2)C1` (stereo not drawn): 7.83%; `Clc1ccccc1C1(c2ccnc(CC3CC3)n2)CCNCC1`: -10.3%.
As for `CCOc1ccccc1CSc1nnc(CC2CCS(=O)(=O)C2)n1C` (stereo not drawn), the cytotoxicity at 10 µM is 10.7%.
Next, `COc1cc(-c2nc3c([nH]2)CCCNC3=O)ccc1OC(C)C`: 13.3%; `Cc1cnn(-c2cccc(N3CCCC3)n2)c1`: -6.26%.
As for `O=S(=O)(c1ccccc1)N1CCN(CCn2ccnc2)CC1`, the cytotoxicity at 10 µM is -21.6%.
As for `CC(C)c1cc(C(=O)N2CCN(c3ccc(F)c(Cl)c3)CC2)n(C)n1`, the cytotoxicity at 10 µM came to 19.7%.
Next, `CSCC[C@H](NC(=O)CCn1ccc2c(Br)cccc21)C(=O)O`: 0.633%; `COC(=O)C(C)(C)NC(=O)c1cnc(C(C)(C)C)s1`: 3.87%; `O=C(NC1CCCCNC1=O)c1cc2ccccc2[nH]c1=O` (stereo not drawn): -6.08%.
Next, `COCc1nnn2c1CN(C(=O)c1c[nH]cn1)CCC2`: 2.02%; `CO[C@@H]1CN(c2ccccc2)S(=O)(=O)[C@@]12CCN(C(C)=O)C2`: 6.07%; `CC(C)c1ccc(O)c(C(=O)NCc2cc[nH]n2)c1`: -1.49%.
Next, `COc1ccc2ncn(Cc3ncc[nH]3)c(=O)c2c1`: -11%; `COC(=O)N1CCC(c2nnc(Cn3ccnc3)n2C)CC1`: -110%; `O=C(C[C@@H]1COC[C@H]2CN(CC3CC3)C[C@@H]12)NCc1cccnc1`: 9.21%.
As for `CC(C)c1cc(C2CCCN2C(=O)c2cn3ccsc3n2)no1` (stereo not drawn), the cytotoxicity at 10 µM is -2.33%.
Next, `COc1c(CNC(C)C(=O)NC2CCCC2)c(C)nn1C` (stereo not drawn): -8.45%; `Cn1cc(C(=O)Nc2cccc(F)c2)ccc1=O`: -9.66%.
As to `CS(=O)(=O)CCN1CCSCC1c1ccc(Cl)cc1` (stereo not drawn), the cytotoxicity at 10 µM is -24.3%.
Next, `Cc1cc(C)nc(N2CCC(CNC(=O)c3cnccn3)CC2)n1`: -26.1%.
Next, `CCc1nc(CN2CCCC(Cn3nc(C)nc3C)C2)no1` (stereo not drawn): -2.68%.
Next, `COc1cc(CNC(=O)C2CC(=O)N(C(C)C)C2)ccn1` (stereo not drawn): -5.36%; `Cc1cc(S(C)(=O)=O)c(C)c(S(=O)(=O)NC2CCCC2)c1`: 12.8%.
Consider `Cc1ccccc1-c1cc(C(=O)N2CCCC(n3ccnc3C)C2)[nH]n1` (stereo not drawn), for which the cytotoxicity at 10 µM was 14.3%.
Next, `N#Cc1ccc(CS(=O)(=O)NC(=O)c2ccc(C#N)cc2)cc1`: 5.47%; `O=C1OCCN1Cc1ncnn1Cc1c(F)cccc1Cl`: -1.26%.
Next, `NC(=O)c1cc2c(nc1CCOc1ccc(F)cc1)CCC2`: 4.22%; `CC(=O)Nc1nc(C(=O)NCc2ccc(N3CCCCCC3)nc2)cs1`: 4.74%; `CSc1nc2ccsc2c(=O)n1CC(=O)N(C)c1ccccc1`: -5.57%.
Next, `O=C(c1cccc(S(=O)(=O)NCCCc2ncc[nH]2)c1)N1CCOCC1`: -11.4%.
In the case of `COc1ccc(OCC2CCCN(Cc3ccncc3)C2)cc1` (stereo not drawn), the cytotoxicity at 10 µM was -8.44%.
Next, `c1cc(CN2CCN(Cc3cscn3)CC2)cs1`: 2.45%.

The values above are taken from ChEMBL document CHEMBL4513216, “Probing the Open Global Health Chemical Diversity Library for Multistage-Active Starting Points for Next-Generation Antimalarials” (ACS Infect Dis, 2020).
